Measured values collected from several papers.
Protocols differ between the studies behind these lines.
Target: Serine/threonine-protein kinase 24 (STK24, Homo sapiens, UniProt Q9Y6E0)

| SMILES | test | system | conditions | quantity | result |
| --- | --- | --- | --- | --- | --- |
| CN(c1nccc(-c2cnn3ncccc23)n1)C1CC1 | cell-free assay | – | 1 µM | remaining signal | 100% |
| CC(C)(C)c1nc2c(s1)c1nc(N)ncc1c1ccc(NS(=O)(=O)c3c(F)cccc3F)c(F)c12 | enzyme activity, inhibitor, radiometric | – | 1 µM | remaining activity | 28% |
| Cc1ccc(NC(=O)c2ccc(C)c(C(F)(F)F)c2)cc1C#Cc1nn(C2CCC(O)CC2)c2ncnc(N)c12 (stereo not shown) | cell-free assay | – | 10 µM | remaining signal | 114% |
| COc1ccc2c(c1)O[C@H](c1ccc(OC)c(OC)c1)C[C@@H]2NC(=O)C1(c2ccc3c(c2)OC(F)(F)O3)CC1 | cell-free assay, competition with immobilised ligand | – | 1 µM | remaining binding | 92% |
| CCN1CCN(Cc2ccc(NC(=O)c3ccc(C)c(Oc4ccnc5[nH]ccc45)c3)cc2C(F)(F)F)CC1 | target engagement in cells, inhibitor, chemoproteomics | Huh-7 | 1 µM | inhibition | -56% |
| COc1cc(/C=C/C(=O)CC(=O)/C=C/c2ccc(O)c(OC)c2)ccc1O | enzyme activity, inhibitor | – | 1 µM | activity vs control | 91% |
| CCN1CCN(Cc2ccc(NC(=O)c3ccc(C)c(/C=C/c4cnc5[nH]ccc5c4OC)c3)cc2C(F)(F)F)CC1 | target engagement in cells, inhibitor, chemoproteomics | A-375 | 50 nM | inhibition | -17% |
| CCOCCn1cc(C(=O)Nc2ccc(-n3nc(-c4cccnc4)cc3C(F)(F)F)cn2)ccc1=O | cell-free assay, competition with immobilised ligand | – | 1 µM | remaining binding | 100% |
| Cn1cncc1C1=CN(c2ncnc3[nH]cnc23)CCS1 | enzyme activity, inhibitor, radiometric | – | 50 nM | inhibition | 13.2% |
| N#CC1(c2ccccn2)CCN(Cc2cc(C(=O)N3CCCC3)c(=O)n3ccccc23)CC1 | cell-free assay, competition with immobilised ligand | – | 1 µM | remaining binding | 87% |
| Cn1c2c(Cl)c(Cl)ccc2c2cn[nH]c(=O)c21 | thermal stability, DSF | – | 10 µM | ΔTm | 0.7 °C |
| CN1CC(Oc2cnc(C#N)cc2-c2ccn3nc(NC(=O)C4CC4)cc3c2)C1 | enzyme activity, inhibitor | – | 1 µM | inhibition | 6% |
| Oc1cccc(-c2nc(N3CCOCC3)c3oc4ncccc4c3n2)c1 | cell-free assay | – | 0.5 µM | remaining signal | 100% |
| COc1cc2ncnc(Nc3ccc(Oc4ccccc4)cc3C)c2cc1OC | enzyme activity, inhibitor | – | 1 µM | inhibition | 9% |
| c1ccc(CNc2nc(N3CCOc4ccccc43)nc3c2CCCC3)cc1 | target engagement in cells, inhibitor, chemoproteomics | – | 20 mM | inhibition | -7% |
| C[C@@H]1CN(c2cc(-c3nn(C)c4ccc(OC5(C)CC5)cc34)ncn2)C[C@H](C)O1 | cell-free assay, competition with immobilised ligand | – | 1 µM | remaining binding | 79% |
| Cc1ccc(Nc2nccc(N(C)c3ccc4c(C)n(C)nc4c3)n2)cc1S(N)(=O)=O | enzyme activity, inhibitor | – | 0.3 µM | inhibition | -5% |

| SMILES | test | system | conditions | quantity | result |
| --- | --- | --- | --- | --- | --- |
| Cc1sc(C(=O)NC2COC2)cc1-n1cc(NC(=O)Nc2c(F)cccc2Cl)cn1 | enzyme activity, inhibitor | – | 10 µM | remaining activity | 67.3% |
| NS(=O)(=O)c1cc(NC(=O)C2(c3ccccc3Cl)CC2)ccc1Oc1cccc(Cl)c1 | cell-free assay, competition with immobilised ligand | – | 1 µM | remaining binding | 93% |
| N#CCCc1ccc2c(c1)-c1[nH]c3ccc([N+](=O)[O-])cc3c1CC(=O)N2 | cell-free assay | – | 0.5 µM | remaining signal | 57.7% |
| CNC(=O)c1cc(Oc2ccc(NC(=O)Nc3ccc(Cl)c(C(F)(F)F)c3)cc2)ccn1 | enzyme activity, inhibitor | – | 0.3 µM | inhibition | -9% |
| COc1cc(Cl)c(C(=O)N[C@@H](CN[C@H]2CC[C@@H](N)CC2)Cc2ccc(C#N)cc2)cc1-c1ccc(CN[C@H](C)c2ccc(C)cc2)o1 | enzyme activity, inhibitor | – | 1 µM | remaining activity | 96% |
| COc1ccc2c(O[C@@H]3C[C@H]4C(=O)N[C@]5(C(=O)O)CC5/C=C\CCCCC[C@H](NC(=O)OC5CCCC5)C(=O)N4C3)cc(-c3csc(NC(=O)C(C)C)n3)nc2c1C (stereo partly shown) | cell-free assay, competition with immobilised ligand | – | 1 µM | remaining binding | 100% |
| COc1cc(Nc2c(C#N)cnc3cc(OCCCN4CCN(C)CC4)c(OC)cc23)c(Cl)cc1Cl | cell-free assay | – | 0.5 µM | remaining signal | 11% |
| Cc1ccc(C(=O)Nc2ccc(CN3CCN(C)CC3)c(C(F)(F)F)c2)cc1C#Cc1cnc2cccnn12 | enzyme activity, inhibitor | – | 23.5 nM | remaining activity | 88% |
| Cn1c2c(Cl)c(Cl)ccc2c2cc[nH]c(=O)c21 | thermal stability, DSF | – | 10 µM | ΔTm | 1.3 °C |
| O=C(O)[C@@H]1[C@@H](Cn2nnc3ccccc3c2=O)CC[C@H]1C(=O)c1ccc(OCCC2CCOCC2)cc1 | cell-free assay, competition with immobilised ligand | – | 1 µM | remaining binding | 99% |
| O=C1Nc2ccc(Cl)cc2C1=Cc1cc(Cl)c(O)c(Cl)c1 | cell-free assay | – | 0.5 µM | remaining signal | 104% |
| Cn1c2c(c3ccc(Cl)c(Cl)c31)C(C#N)C1(CCOCC1)NC2=O (stereo not shown) | thermal stability, DSF | – | 10 µM | ΔTm | -0.3 °C |
| Cc1cc(NC(=O)c2cccc3cc(-c4cccc5[nH]nc(N)c45)ccc23)ccc1F | enzyme activity, inhibitor | – | 0.1 µM | activity vs control | 116% |
| Cn1c2c(c3ccc(Cl)c(Cl)c31)C(C#N)C1(CCN(C(=O)OC(C)(C)C)CC1)NC2=O (racemic) | thermal stability, DSF | – | 10 µM | ΔTm | 0 °C |
| C[C@H](NC(=O)c1cnc2n1[C@](C)(Cc1ccc(C#N)cc1)C(=O)N2c1cc(Cl)c(F)c(Cl)c1)C(=O)NC1(c2ccccn2)CC1 | cell-free assay, competition with immobilised ligand | – | 1 µM | remaining binding | 100% |
| Nc1ncnc2occ(-c3ccc(NC(=O)Nc4cc(C(F)(F)F)ccc4F)cc3)c12 | cell-free assay, inhibitor | – | 20 µM | remaining signal | 4% |
| Cn1c2c(c3ccc(Cl)c(Cl)c31)C(C#N)C(C)(C)NC2=O (stereo not shown) | thermal stability, DSF | – | 10 µM | ΔTm | 0.6 °C |
